Assay outcomes: PubChem, several laboratories
Hits are enriched below; roughly 6.4% of the tested compounds scored in any of these assays.
MPTP block = blocks calcium-induced mitochondrial swelling | isolated mouse mitochondria, Ca2+ swelling absorbance, 30 min | inhibition, % at 10 µM | 360,000 compounds, 1.4% hits;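 active = inhibition of 50% or more, scaled per plate between neutral and stimulator controls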
GRIN3A LBD mod = modulates the human NR3A ligand-binding domain; NR3A LBD differential scanning fluorimetry, Tm shift; 0% = protein alone, 100% = glycine-bound protein; Tm shift relative to glycine control, % at 25 µM; 340,000 compounds, 2.5% hits;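 active = melting temperature shift of at least 10% of the positive control shift, at one fixed dose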
EBV gp42 inh = blocks Epstein-Barr virus glycoprotein 42 binding. Q1HVG2. Fluorescence polarization binding assay, mP read-out. inhibition, % (tested at 21.74 µM). 220,000 compounds, 0.42% hits. AID 1085; in the data active = inhibition above about 50%
Target sequence (Q1HVG2 whole entry, looked up): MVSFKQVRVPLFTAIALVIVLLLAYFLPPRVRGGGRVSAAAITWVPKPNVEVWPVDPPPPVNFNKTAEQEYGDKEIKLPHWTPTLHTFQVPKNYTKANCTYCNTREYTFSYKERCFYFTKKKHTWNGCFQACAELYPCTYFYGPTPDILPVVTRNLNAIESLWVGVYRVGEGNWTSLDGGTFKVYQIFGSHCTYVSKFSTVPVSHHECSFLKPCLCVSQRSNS
CHOP inhibitor = blocks CHOP induction under ER stress; 220,000 compounds, 3.8% hits; AID 2732; inhibition, % at 10 µM; CHO-K1 CHOP-promoter luciferase, tunicamycin-induced, 15-18 h;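 active = compounds that reduced the stress-induced luciferase reporter signal by more than about 70% of percent inhibition, limit read from the data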
TbMetRS inhib = blocks T. brucei methionyl-tRNA synthetase activity; purified T. brucei MetRS, ATP depletion, Kinase-Glo luminescence; inhibition, % at 11.9 µM; 360,000 compounds, 0.4% hits; AID 624268;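 active = inhibition above a per-plate cutoff of the control wells' mean inhibition plus 3 SD, cut at about 5.5% in these data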
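Measured by: Kinase-Glo luciferase luminescence reporting remaining unconsumed ATP. Material: purified T. brucei MetRS enzyme. Doses: 11.9 µM compound single dose, 0.9% DMSO. Medium: HEPES buffer containing pyrophosphatase, BSA, spermine, DTT. Times: 15 min preincubation, 2 h reaction, all 25 °C. Reagent: methionine, ATP and bulk E. coli tRNA.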
WT yeast gro inh = growth inhibition of WT yeast, mitochondrial fusion screen. mitochondrial fusion phenotypic screen, WT strain. 190,000 compounds, 2.1% hits. inhibition, % at 10 µM; in the data active = inhibition above about 58%; tested in S. cerevisiae
CHOP confirm = confirmation of CHOP induction inhibitors; shares compounds with CHOP inhibitor; CHO-CHOP promoter luciferase reporter, tunicamycin-induced, luminescence; inhibition, % at 10 µM; 2,100 compounds, 45% hits; AID 504437;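 active = mean of three repeat readings of reporter signal inhibition above a set limit, cut at about 70% in these data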
Numbers stand for hits; . = inactive; / = not tested or not shown.

SMILES | MPTP block | GRIN3A LBD mod | EBV gp42 inh | CHOP inhibitor | TbMetRS inhib | WT yeast gro inh | CHOP confirm
COC(C/C=C\[C@@H](O)[C@@H](C)OCc1ccccc1)OC | . | . | / | / | . | / | /
C[C@H](NC(=O)c1[nH]cnc1C(=O)Nc1ccc(CNC(=O)OC(C)(C)C)cc1)C(=O)OC(C)(C)C | . | . | . | 98.1 | . | / | 78.1
CSc1ccc(-c2nc(CSCC(=O)N3CCOCC3)c(C)o2)cc1 | . | . | . | . | . | . | /
O=C(CN1C(=O)NC2(CCCc3ccccc32)C1=O)NCC(F)(F)F (stereo not given) | . | . | / | / | . | / | /
COc1cccc(C2CC(c3ccc(C)cc3)Nc3nc(N)nn32)c1 (stereo not given) | . | . | . | . | . | . | /
COc1ccc(NC(=O)CN(C)C(=O)c2ccccc2OCC(=O)Nc2cccc(C(F)(F)F)c2)cc1 | . | . | / | / | . | / | /
OC(CNCC(c1ccc(Cl)cc1Cl)c1c[nH]c2ccccc12)c1ccccc1 (stereo not given) | . | 24 | . | 107 | . | . | 125
CN(c1ccccc1)C1CCCCC1NS(=O)(=O)c1ccc(Cl)cc1 (stereo not given) | . | . | . | 96.2 | . | 65.3 | .
O=C(COc1ccc(S(=O)(=O)NCc2ccccc2)cc1Cl)NCc1ccncc1 | . | . | / | / | . | / | /
O=[N+]([O-])c1ccc(-c2nn(-c3ccccc3)cc2/C=N/n2c(-c3cccs3)n[nH]c2=S)cc1 | . | . | . | 102 | . | / | 101
CCCCC(=O)Nc1sc2c(c1C(=O)OCC)CCC(C=O)=C2Cl | . | / | . | 116.6 | . | . | .
O=C1C=CC(=O)N1N(c1ccccc1)c1ccccc1 | . | . | . | 107.2 | . | . | 117.8
COc1cccc(N2CCN(c3ncnc4c3[nH]c3ccccc34)CC2C)c1 (stereo not given) | / | / | . | 108.5 | / | 65.0 | 116.8
CCOc1cccc(CNCCO)c1OCc1ccc(Cl)cc1 | . | . | . | . | . | . | /
CN(C)c1ccc(CNC(=O)c2cc(S(=O)(=O)N3CCOCC3)cn2C)cc1 | . | . | / | / | . | / | /
CC12CCC(C(=O)Nc3nccs3)(OC1=O)C2(C)C (stereo not given) | . | . | . | . | . | . | /
O=S(=O)(Nc1ccc(N2CCCCC2)cc1)c1ccc(F)c(F)c1 | . | . | . | 99.9 | . | . | .
CCCCn1c(N)c(N(CC(C)C)C(=O)COc2cc(C)ccc2Cl)c(=O)[nH]c1=O | . | . | / | / | . | / | /
COc1ccc(CNc2oc(-c3cccc4ccccc34)nc2C#N)cc1 | . | . | . | 97 | . | . | 98
O=C1/C(=C/c2ccc(O)cc2)SC(=S)N1Cc1cccnc1 | . | . | . | . | . | . | /
Cc1ccc(O)c(-c2cc(-c3ccccc3C)[nH]n2)c1 | . | . | . | 106 | . | 78 | .
CCc1ccc2[nH]c(=O)c(C(c3nnnn3Cc3ccco3)N3CCC(C)CC3)cc2c1 (stereo not given) | . | . | . | 99.2 | . | . | 76.6
Cc1cc2cc(CN(Cc3ccco3)C(=O)C3CCCCC3)c(=O)[nH]c2cc1C | . | . | . | 105 | . | . | .
CC(=O)c1ccc(NC(=O)Nc2ccc([N+](=O)[O-])cc2)cc1 | . | . | . | . | . | . | /
CCOC(=O)c1c(C)[nH]c(C)c1C(=O)COC(=O)Cc1ccc(OC)c(OC)c1 | . | . | / | / | . | / | /
SMILES | MPTP block | GRIN3A LBD mod | EBV gp42 inh | CHOP inhibitor | TbMetRS inhib | WT yeast gro inh | CHOP confirm
COc1ccc(OCC(=O)Nc2ccccc2C(=O)N2CCCC2)cc1 | . | . | . | . | . | . | /
Cc1c(NC(=O)Nc2ccccc2)c(=O)n(-c2ccccc2)n1C | . | . | / | / | . | / | /
COc1ccc(/C=N/NC(=O)COc2ccccc2-c2ccccc2)cc1 | . | . | . | 106.4 | . | . | .
Cc1nnc(NC(=O)CSc2nnc(C)n2-c2ccc(F)cc2)s1 | . | . | . | . | . | . | /
CC(=O)OCC1O[C@@H](O[C@@H]2C[C@H]3C(C)(C)[C@H](OC(C)=O)CC[C@]3(C)[C@H]3CC[C@]45C[C@]4(CC[C@H]5[C@@H](C)C[C@@H](O)[C@H](O)C(C)(C)O)[C@@]32C)[C@H](O)[C@@H](O)[C@@H]1O (stereo not given in full) | / | / | . | 106.0 | / | . | 120.3
O=C(COC(=O)/C=C/C(=O)OCC(=O)NC12CC3CC(CC(C3)C1)C2)NC12CC3CC(CC(C3)C1)C2 | . | . | . | 105 | . | . | .
Cc1cc(/C=N/n2cnnc2)c(C)n1-c1ccc(Cl)cc1 | . | . | . | . | . | . | /
